Consider five compounds from ChEMBL document CHEMBL1141088, “A new pyridazine series of GABAA alpha5 ligands” (J Med Chem, 2005).

Test [1] has as its target T1, GABA-A receptor; alpha-1/beta-3/gamma-2 (Homo sapiens, UniProt P14867+P18507+P28472).
T1 sequence (P14867 whole entry): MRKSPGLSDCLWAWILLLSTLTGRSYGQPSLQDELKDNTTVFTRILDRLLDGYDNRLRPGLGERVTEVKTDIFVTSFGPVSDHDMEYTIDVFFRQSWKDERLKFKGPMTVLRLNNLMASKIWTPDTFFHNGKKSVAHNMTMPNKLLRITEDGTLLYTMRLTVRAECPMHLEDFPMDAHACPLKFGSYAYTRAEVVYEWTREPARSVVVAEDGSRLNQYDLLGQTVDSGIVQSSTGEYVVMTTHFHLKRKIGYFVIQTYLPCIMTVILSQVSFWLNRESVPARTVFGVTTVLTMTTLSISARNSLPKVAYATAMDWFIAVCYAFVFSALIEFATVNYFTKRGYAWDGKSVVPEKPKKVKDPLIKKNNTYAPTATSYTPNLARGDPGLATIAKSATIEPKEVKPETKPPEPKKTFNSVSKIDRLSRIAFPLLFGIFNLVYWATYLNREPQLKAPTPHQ
T1 sequence (P18507 whole entry): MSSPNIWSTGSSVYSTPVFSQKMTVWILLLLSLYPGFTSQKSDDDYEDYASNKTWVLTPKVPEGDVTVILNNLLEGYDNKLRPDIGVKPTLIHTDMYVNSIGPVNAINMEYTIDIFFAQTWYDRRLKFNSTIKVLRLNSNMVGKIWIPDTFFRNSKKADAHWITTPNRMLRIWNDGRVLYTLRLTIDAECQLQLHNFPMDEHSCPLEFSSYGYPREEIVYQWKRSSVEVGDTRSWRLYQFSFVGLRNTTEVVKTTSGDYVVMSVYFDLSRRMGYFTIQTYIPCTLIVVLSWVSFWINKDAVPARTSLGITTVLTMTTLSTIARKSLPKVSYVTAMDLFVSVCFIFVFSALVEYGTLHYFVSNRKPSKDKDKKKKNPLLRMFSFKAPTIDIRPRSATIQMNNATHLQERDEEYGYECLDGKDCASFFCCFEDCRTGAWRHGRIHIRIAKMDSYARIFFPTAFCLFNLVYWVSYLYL
T1 sequence (P28472 whole entry): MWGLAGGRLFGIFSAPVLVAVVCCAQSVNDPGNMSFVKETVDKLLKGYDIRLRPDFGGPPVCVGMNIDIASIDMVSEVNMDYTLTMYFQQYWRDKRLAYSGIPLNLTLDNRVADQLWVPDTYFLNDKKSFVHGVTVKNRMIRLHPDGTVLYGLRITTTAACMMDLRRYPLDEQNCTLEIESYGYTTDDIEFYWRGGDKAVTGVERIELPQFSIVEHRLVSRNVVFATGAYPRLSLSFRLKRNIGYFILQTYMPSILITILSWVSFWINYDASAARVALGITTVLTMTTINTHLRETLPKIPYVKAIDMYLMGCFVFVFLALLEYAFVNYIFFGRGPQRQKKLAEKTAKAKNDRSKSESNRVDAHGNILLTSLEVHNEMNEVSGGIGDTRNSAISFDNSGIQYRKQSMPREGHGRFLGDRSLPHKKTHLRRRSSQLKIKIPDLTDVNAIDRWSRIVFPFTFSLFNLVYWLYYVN
The experiment in a line: Displacement of [3H]-Ro- 15-1788 binding from human recombinant Gamma-aminobutyric acid A receptor alpha-1-beta-3-gamma-2 expressed in mouse fibroblast L(tk-) cells (30 min at 24 degrees C, pH 7.4). Format: cell-based. In short, it runs like this:
(§1)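 Membranes from L(tk-) cells stably expressing human α1, α3 or α5 β3γ2 in 50 mM Tris pH 7.4. [3H]Ro15-1788 at 1.8 nM final, 30 min at 24 °C. Nonspecific binding set with 10 µM flunitrazepam, total binding in 0.1% DMSO. Filtration, scintillation counting. Ki is mean ± SEM of ≥3 independent determinations.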
(In general: In a radioligand displacement assay an active substance lowers the binding of a labelled ligand.)

The target in test [2] is T2, GABA-A receptor; alpha-3/beta-3/gamma-2 (Homo sapiens, UniProt P18507+P28472+P34903).
T2 sequence (P18507 whole entry): T1 sequence (P18507 whole entry)
T2 sequence (P28472 whole entry): T1 sequence (P28472 whole entry)
T2 sequence (P34903 whole entry): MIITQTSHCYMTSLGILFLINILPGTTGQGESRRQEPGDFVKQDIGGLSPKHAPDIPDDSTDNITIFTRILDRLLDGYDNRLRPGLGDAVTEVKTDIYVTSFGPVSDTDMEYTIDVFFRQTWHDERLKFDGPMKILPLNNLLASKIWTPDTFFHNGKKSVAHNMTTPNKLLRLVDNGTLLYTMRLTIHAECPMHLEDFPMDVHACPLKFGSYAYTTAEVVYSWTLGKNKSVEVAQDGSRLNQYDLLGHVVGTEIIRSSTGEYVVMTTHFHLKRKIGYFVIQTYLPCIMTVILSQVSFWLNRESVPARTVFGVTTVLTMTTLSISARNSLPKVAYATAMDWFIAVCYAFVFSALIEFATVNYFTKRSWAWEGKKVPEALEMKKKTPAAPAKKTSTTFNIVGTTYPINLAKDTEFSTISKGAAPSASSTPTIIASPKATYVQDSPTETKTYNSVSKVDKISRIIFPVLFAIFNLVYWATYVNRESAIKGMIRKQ
Kind of test: Displacement of [3H]-Ro- 15-1788 binding from human recombinant Gamma-aminobutyric acid A receptor alpha-3-beta-3-gamma-2 expressed in mouse fibroblast L(tk-) cells (30 min at 24 degrees C, pH 7.4). It counts as cell-based. In short, it runs like this:
as §1

Test [3] deals with T3, GABA-A receptor; alpha-5/beta-3/gamma-2 (Homo sapiens, UniProt P18507+P28472+P31644).
T3 sequence (P18507 whole entry): T1 sequence (P18507 whole entry)
T3 sequence (P28472 whole entry): T1 sequence (P28472 whole entry)
T3 sequence (P31644 whole entry): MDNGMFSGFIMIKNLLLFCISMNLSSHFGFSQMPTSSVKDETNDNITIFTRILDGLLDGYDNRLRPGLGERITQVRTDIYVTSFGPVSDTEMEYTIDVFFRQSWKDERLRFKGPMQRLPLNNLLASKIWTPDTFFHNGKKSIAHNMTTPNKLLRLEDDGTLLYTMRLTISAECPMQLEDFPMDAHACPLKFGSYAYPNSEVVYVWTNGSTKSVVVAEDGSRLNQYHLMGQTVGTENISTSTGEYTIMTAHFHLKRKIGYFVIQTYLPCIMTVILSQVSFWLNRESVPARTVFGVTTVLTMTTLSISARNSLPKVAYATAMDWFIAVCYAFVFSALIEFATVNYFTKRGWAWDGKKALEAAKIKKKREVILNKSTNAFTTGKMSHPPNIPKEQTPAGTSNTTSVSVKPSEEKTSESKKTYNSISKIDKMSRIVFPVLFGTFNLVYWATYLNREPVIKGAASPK
The experiment in a line: Displacement of [3H]-Ro- 15-1788 binding from human recombinant Gamma-aminobutyric acid A receptor alpha-5-beta-3-gamma-2 expressed in mouse fibroblast L(tk-) cells (30 min at 24 degrees C, pH 7.4). Format: cell-based. The method, boiled down:
as §1

In test [4] the target is T4, GABA-A receptor; alpha-5/beta-3/gamma-2 (Homo sapiens) (UniProt P18507+P28472+P31644). The experiment in a line: Efficacy at GABAA alpha-5-beta-3-gamma-2 receptor expressed in mouse fibroblast L(tk-) cells measured at 300 nM derived from at least three plates/day screened over a minimum of 2 days. Format: functional, cell-based. In short, it runs like this: (§2)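 FRET membrane-potential (VIPR) assay in L(tk-) cells with receptor expression induced 24 h by 1 µM dexamethasone. Dye-loaded 30 min in low-Cl- HEPES buffer pH 7.4: 4 µM CC2-DMPE, 1 µM DiSBAC2(3), 0.5 mM tartrazine. Basal read 8 s, compound at 300 nM, half-maximal GABA 22 s later, 1 Hz reads. Background-subtracted 460/580 nm ratio, normalized to DMCM as -100%.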

Test [5] deals with T5, GABA-A receptor; alpha-3/beta-3/gamma-2 (Homo sapiens) (UniProt P18507+P28472+P34903). Kind of test: Efficacy for GABA-A alpha-3-beta-3-gamma-2 receptor expressed in mouse fibroblast L(tk-) cells at 300 nM derived from at least three plates/day screened over a minimum of 2 days. It counts as functional, cell-based. The method, boiled down: as §2
The target in test [6] is T5, GABA-A receptor; alpha-3/beta-3/gamma-2 (Homo sapiens). The experiment in a line: Efficacy at GABAA alpha-3-beta-3-gamma-2 receptor expressed in mouse fibroblast L(tk-) cells measured at 300 nM derived from at least three plates/day screened over a minimum of 2 days. It counts as functional, cell-based. The method, boiled down:
as §2

Test [7] concerns the target T4, GABA-A receptor; alpha-5/beta-3/gamma-2 (Homo sapiens). The experiment in a line: Efficacy for GABA-A alpha-5-beta-3-gamma-2 receptor expressed in mouse fibroblast L(tk-) cells at 300 nM derived from at least three plates/day screened over a minimum of 2 days. It counts as functional, cell-based. The method, boiled down: as §2

What is called Ki is a measure of affinity in units of concentration, obtained from inhibition or displacement. With `Brc1cccc(-c2cnnc(-c3ccccc3)c2)c1`, the inhibition constant Ki was 0.0075 µM in test [1], 0.015 µM in test [2] and 0.0079 µM in test [3]. The Efficacy in test [4] and in test [5] was -2 each time.
In the case of `N#Cc1cccc(-c2cnnc(-c3ccc(F)c(F)c3)c2)c1`, the figures for the inhibition constant Ki in test [2] and in test [3] were 0.041 µM and 0.013 µM, respectively. For the same compound, the Efficacy in test [6] is 32; in test [7] it was -15.
As for `c1ccc(-c2cnnc(-c3ccccc3)c2)cc1`, the inhibition constant Ki in test [1] is 0.036 µM; in test [2] it was 0.045 µM; in test [3], 0.029 µM. Moreover, the results for the Efficacy in test [6] and in test [4] were -20 and -14, respectively.
`CC(C)Oc1cc(-c2cccc(Br)c2)cnn1`: the Ki is 0.026 µM in test [1], 0.06 µM in test [2] and 0.036 µM in test [3]. In addition, the results for the Efficacy in test [6] and in test [4] were 28 and 12, respectively.
For the compound `COC(=O)c1c(-c2ccccc2)cnnc1-c1ccccc1`, the inhibition constant Ki turned out to be 0.154 µM in test [1], 0.064 µM in test [2] and 0.012 µM in test [3]. This compound also returned an Efficacy in test [7] of 27.
